Laboratory results published in ChEMBL document CHEMBL1765074, “Synthesis, evaluation and structural studies of antiproliferative tubulin-targeting azetidin-2-ones” (Bioorg Med Chem, 2011).
Blank lines part the entries; values can stand above or below the compound they belong to.

Key:
MCF7 = assay: Antiproliferative activity against human MCF7 cells by MTT assay; type: functional, cell-based
How it was run: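 MCF-7 cells grown in Eagle's MEM with 10% FBS, 2 mM L-glutamine, penicillin/streptomycin and 1% non-essential amino acids. Seeded at 2.5×10^4 cells/mL, left 24 h at 37°C, then treated 72 h across 1 nM–100 μM from ethanol stocks (vehicle 1% v/v). MTT at 1 mg/mL final for 2 h in darkness, DMSO solubilisation, absorbance read. IC50 is the mean of at least three experiments in triplicate.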

[1] = Inhibition of bovine tubulin polymerization assessed as concentration required for 50% Vmax inhibition by spectrophotometry; design: species or system Bos taurus
[2] = Cytotoxicity against CD-1 mouse mammary epithelial cells seeded at 50000 cells/ml assessed as viable cells at IC50 after 72 hrs by alamar blue assay; type: cell-based, Epithelial cell; settings: read-out: Activity
How it was run: (§1)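 Primary mammary epithelial cells came from 14-18 day pregnant CD-1 mice and were seeded at 25,000 or 50,000 cells/mL. After 24 h they were exposed 72 h to 1 nM–100 μM compound from ethanol stocks (vehicle ethanol 1% v/v). Viability was read with alamar blue.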

[3] = Inhibition of bovine tubulin polymerization by spectrophotometry; design: species or system Bos taurus
How it was run: (§2)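 Purified bovine tubulin was mixed with GTP and polymerisation started by warming from 4 °C to 37 °C. Absorbance at 340 nm was recorded every 30 s for 60 min at 37 °C, with 1% v/v ethanol as vehicle. Fold change in Vmax was calculated against the ethanol control. Runs were in triplicate.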

[4] = Cytotoxicity against CD-1 mouse mammary epithelial cells seeded at 50000 cells/ml assessed as viable cells at 10 uM after 72 hrs by alamar blue assay; type: cell-based, Epithelial cell; settings: read-out: Activity; how it was run: as §1
[5] = Cytotoxicity against CD-1 mouse mammary epithelial cells seeded at 25000 cells/ml assessed as viable cells at 10 uM after 72 hrs by alamar blue assay; type: cell-based, Epithelial cell; settings: read-out: Activity; how it was run: as §1
MDA-MB-231 = assay: Antiproliferative activity against human MDA-MB-231 cells by MTT assay; type: functional, cell-based
How it was run: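 MDA-MB-231 cells in DMEM with 10% FBS, 2 mM L-glutamine and penicillin/streptomycin were seeded at 2.5×10^4 cells/mL and held 24 h at 37°C. They then got ethanol-stock compound over 1 nM–100 μM (vehicle 1% v/v ethanol) for 72 h. MTT at 1 mg/mL final was added for 2 h in the dark, then DMSO for 20 min before absorbance. Untreated = 100% viability. IC50 is the mean ± S.E.M. of ≥3 triplicate experiments.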

Bos taurus = organism: Bos taurus; assay: Inhibition of bovine tubulin polymerization assessed as reduction in Vmax at 10 uM by spectrophotometry; how it was run: as §2
[6] = Cytotoxicity against CD-1 mouse mammary epithelial cells seeded at 25000 cells/ml assessed as viable cells at IC50 after 72 hrs by alamar blue assay; type: cell-based, Epithelial cell; settings: read-out: Activity; how it was run: as §1

SMILES: COc1ccc([C@@H]2C(c3cc4ccccc4n3C)C(=O)N2c2cc(OC)c(OC)c(OC)c2)cc1 (stereo partly drawn)
- IC50 (MCF7): 6600 nM

SMILES: COc1ccc([C@@H]2[C@@H](c3cccs3)C(=O)N2c2cc(OC)c(OC)c(OC)c2)cc1O
- IC50 [1]: 1370 nM
- viability at 72 h [2]: 90.6%
- IC50 (MCF7): 7 nM
- IC50 [3]: 6250 nM
- viability at 72 h, 10 µM [4]: 74.8%
- viability at 72 h, 10 µM [5]: 71.2%
- IC50 (MDA-MB-231): 180 nM
- fold change (FC) (Bos taurus): 3.2
- viability at 72 h [6]: 90.7%

SMILES: COc1ccc([C@@H]2[C@@H](c3ccsc3)C(=O)N2c2cc(OC)c(OC)c(OC)c2)cc1O
- IC50 (MCF7): 10 nM
- IC50 (MDA-MB-231): 49 nM

SMILES: COc1ccc([C@@H]2[C@@H](c3cccs3)C(=O)N2c2cc(OC)c(OC)c(OC)c2)cc1N
- IC50 (MCF7): 42 nM
- IC50 (MDA-MB-231): 110 nM

SMILES: COc1ccc([C@@H]2[C@@H](C(O)c3ccc(C)s3)C(=O)N2c2cc(OC)c(OC)c(OC)c2)cc1 (stereo partly drawn)
- IC50 (MCF7): 1260 nM

SMILES: COc1ccc([C@@H]2[C@@H](C(=O)c3ccsc3)C(=O)N2c2cc(OC)c(OC)c(OC)c2)cc1
- IC50 (MCF7): 470 nM

SMILES: COc1ccc([C@H]2N(c3cc(OC)c(OC)c(OC)c3)C(=O)C2(C)c2ccccc2)cc1 (mixture of isomers)
- IC50 (MCF7): 43500 nM

Other lines, results leading:

- IC50 (MCF7): 1100 nM
SMILES: COc1ccc([C@@H]2[C@@H](C(O)c3ccoc3)C(=O)N2c2cc(OC)c(OC)c(OC)c2)cc1 (stereo partly drawn)

- IC50 (MCF7): 1200 nM
SMILES: COc1ccc([C@@H]2[C@@H](C(O)c3cccs3)C(=O)N2c2cc(OC)c(OC)c(OC)c2)cc1 (stereo partly drawn)

- IC50 (MCF7): 950 nM
SMILES: COc1ccc([C@@H]2[C@@H](C(=O)c3cccs3)C(=O)N2c2cc(OC)c(OC)c(OC)c2)cc1

- IC50 (MCF7): 4050 nM
SMILES: COc1ccc([C@@H]2/C(=C/c3cccs3)C(=O)N2c2cc(OC)c(OC)c(OC)c2)cc1

- IC50 (MCF7): 580 nM
SMILES: COc1ccc(C2/C(=C/c3ccc(C)s3)C(=O)N2c2cc(OC)c(OC)c(OC)c2)cc1 (stereo not drawn)

- IC50 (MCF7): 580 nM
SMILES: COc1ccc([C@@H]2C(C3CCCCC3)C(=O)N2c2cc(OC)c(OC)c(OC)c2)cc1 (mixture of isomers)
